# Pf Dd2 inh = P. falciparum Dd2 growth inhibitors, primary screen, SYBR Green fluorescence, single dose replicates; 72 h; hits give low values; activity change, % at 10 µM; AID 1159554, 2015; 94,000 tested, 2.3% active; in the data active = activity change below about -80%; inconclusive = no clear call, values can overlap the other calls
# KDM4C inh = inhibitors of GASC-1 (KDM4C) histone demethylase, primary screen, biochemical, single concentration HTS; inhibition, % at 12.5 µM; Lysine-specific demethylase 4C (Homo sapiens), Q9H3R0; 96,000 tested, 0.15% active; GST-KDM4C 2-372, H3K9me3 peptide, LANCE TR-FRET;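 active = mean replicate inhibition above about 25%, with at least 55% of replicates also reaching it, limit read from the data, passing the limit was not always enough; inconclusive = only one of those two conditions met; inactive = neither condition met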
#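 reagent = H3K9me3 peptide substrate, Fe(II), 2-oxoglutarate | system = GST-tagged GASC-1 (JMJD2C) catalytic fragment, aa 2-372 | amount = enzyme final amount 10 nM | read-out = Fall in 671/618 emission ratio as inhibition | medium = HEPES buffer, pH 7.5, plus ascorbate | schedule = 30 min reaction, 60 min detection, RT | measured by = LANCE TR-FRET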
# T cruzi growth-1 = T. cruzi intracellular proliferation inhibitors, primary screen, cell-based, beta-gal Tulahuen parasites, NIH3T3 host, luminescence; T. cruzi beta-gal in NIH3T3, GalScreen luminescence, 90 h; inhibition, % at 8.34 µM; 77,000 tested, 5.9% active;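 active = mean inhibition above about 93%, with at least 55% of replicates each passing it, limit read from the data, passing the limit was not always enough; inconclusive = only one of those two conditions holds; inactive = neither condition holds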
# IDH1 R132H inh = inhibitors of IDH1 R132H reductase, primary screen, biochemical, plate reader, single point; inhibition, % at 10 µM; diaphorase/resazurin fluorescence, 60 min; 70,000 tested, 0.18% active; in the data active = inhibition above about 34%; inconclusive = no clear call, values can overlap the other calls; inactive = below about 11%;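 note: 0% = DMSO and 100% = no enzyme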
# Target sequence (O75874 whole entry R132H): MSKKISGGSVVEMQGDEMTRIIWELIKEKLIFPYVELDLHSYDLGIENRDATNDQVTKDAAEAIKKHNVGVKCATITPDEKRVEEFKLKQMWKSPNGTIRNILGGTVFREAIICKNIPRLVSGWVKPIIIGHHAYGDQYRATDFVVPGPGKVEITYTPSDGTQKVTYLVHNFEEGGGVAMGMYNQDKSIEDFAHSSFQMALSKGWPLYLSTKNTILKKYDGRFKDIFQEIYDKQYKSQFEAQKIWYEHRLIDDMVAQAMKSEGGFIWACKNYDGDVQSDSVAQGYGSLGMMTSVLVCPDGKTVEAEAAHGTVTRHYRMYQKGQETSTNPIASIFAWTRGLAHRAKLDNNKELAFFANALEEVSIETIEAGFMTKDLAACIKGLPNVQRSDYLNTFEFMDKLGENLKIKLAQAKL
# T cruzi growth-2 = T. cruzi intracellular proliferation inhibitors, confirmation, cell-based, NIH3T3 host, beta-gal parasite, luminescence, cherry-pick; shares compounds with T cruzi growth-1; T. cruzi beta-gal in NIH3T3, GalScreen luminescence, 90 h; inhibition, % at 8.35 µM; 5,600 tested, 72% active; AID 651739, 2012;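 active = mean replicate inhibition above about 95% and at least 55% of replicates individually reaching it, limit read from the data; inconclusive = only one of the two criteria is met; inactive = neither criterion is met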
# T cruzi growth-3 = inhibitors of intracellular T. cruzi replication, confirmation, NIH3T3 host cells, beta-gal parasites, cherry-pick, set 2; shares compounds with T cruzi growth-1; T. cruzi beta-gal in NIH3T3, GalScreen luminescence, 90 h; inhibition, % at 2.09 µM; 5,600 tested, 21% active;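 active = mean inhibition above about 95%, with at least 55% of replicates also reaching it, limit read from the data; inconclusive = meets just one of the two conditions; inactive = meets neither condition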;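 note: plate controls were neutral control median for no effect and positive control median for full effect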
# NIH3T3 tox = cytotoxicity in mouse NIH/3T3 fibroblasts, confirmation, cytotoxicity control for T. cruzi proliferation inhibitor project, cell-based, cherry-pick, single point | shares compounds with T cruzi growth-1 | NIH/3T3 viability, CellTiter-Glo ATP luminescence, 90 h | cytotoxicity (signal decrease), % at 8.35 µM | 5,600 tested, 14% active;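 active = mean signal decrease across replicates above about 35% based on untreated-well scatter, with enough replicates individually passing, limit read from the data; inconclusive = no rule stated though some were filed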;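 note: 0% = median of neutral control wells and 100% = median of positive control wells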
# NIH3T3 tox 2 = NIH/3T3 fibroblast cytotoxicity, confirmation, cytotoxicity control, cell-based, cherry-pick, single point, set 2; AID 651744, 2012; 5,600 tested, 56% active; inhibition, % at 24.9 µM; shares compounds with T cruzi growth-1; NIH/3T3 viability, CellTiter-Glo ATP luminescence, 90 h;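 active = mean loss of cell viability signal at or above a set limit, and enough replicates individually reaching it; inconclusive = meets only the mean limit or only the replicate share; inactive = meets neither condition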;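 note: 0% = median of neutral control wells and 100% = median of positive control wells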
# The depositor's hits bear a star; ? = inconclusive; · = no result given. Only some compounds are listed: those with a hit (about 5.8% of all), similar ones and a draw of the others.
SMILES,Pf Dd2 inh,KDM4C inh,T cruzi growth-1,IDH1 R132H inh,T cruzi growth-2,T cruzi growth-3,NIH3T3 tox,NIH3T3 tox 2
C[C@@H]1CN([C@H](C)CO)C(=O)c2cc(-c3cccnc3)cnc2O[C@H]1CN(C)C(=O)NC1CCCC1,20,-1,63,0,·,·,·,·
COc1cccc(S(=O)(=O)N2CCCCN3[C@H](C2)[C@H](c2ccc(-c4cccnc4)cc2)[C@@H]3CO)c1,-58,-1,105*,·,103*,88,4,6
O=C(NC1CCCCC1)[C@H]1[C@H](CO)[C@H]2Cn3c(cccc3=O)[C@H]2N1CCc1ccccc1,-4,4,75,·,·,·,·,·
CO[C@@H]1CN(C)C(=O)c2ccc(NC(=O)Nc3cccc(F)c3)cc2OC[C@H](C)N(C(C)=O)C[C@H]1C,-19,0,30,0,·,·,·,·
CN1C(=O)c2cc(NC(=O)C3CC3)ccc2OC[C@H]2O[C@@H](CC(=O)Nc3ccc(F)cc3)CC[C@@H]21,-18,-1,22,·,·,·,·,·
C[C@H](CO)N1C[C@H](C)[C@H](CN(C)S(=O)(=O)c2ccc(F)cc2)Oc2cc(C#Cc3ccc(F)cc3)ccc2S1(=O)=O,-72,-1,111*,·,100*,106*,5,17
C[C@@H]1CN([C@H](C)CO)C(=O)c2cc(C3=CCCC3)cnc2O[C@@H]1CN(C)Cc1ccc(F)cc1,3,-4,12,0,·,·,·,·
CC(=O)NC[C@H]1[C@H](c2ccccc2)[C@H](CO)N1C(=O)Cc1cccnc1,12,0,10,·,·,·,·,·
CC(C)CC#Cc1cnc2c(c1)C(=O)N([C@@H](C)CO)C[C@@H](C)[C@@H](CN(C)Cc1ccc3c(c1)OCO3)O2,-54,4,101*,5,105*,77,33,93*
C[C@@H]1CN([C@@H](C)CO)C(=O)c2cccc(NC(=O)Nc3ccc(C(F)(F)F)cc3)c2O[C@@H]1CN(C)Cc1ccc(-c2ccccc2)cc1,-79,-2,?,·,93,114*,92*,104*
OC[C@@H]1[C@H](c2ccc(-c3ccc(F)cc3)cc2)[C@@H]2CN(Cc3cccnc3)CCCCN12,-40,0,123*,·,106*,66,28,95*
O=C(C1CCC1)N1CCCCN2[C@@H](CO)[C@H](c3ccc(C#CC4CCCC4)cc3)[C@@H]2C1,-26,·,98*,·,104*,92,40*,105*
COc1ccc(NC(=O)Nc2ccc3c(c2)C(=O)N([C@H](C)CO)C[C@@H](C)[C@H](CN(C)Cc2ccccc2)OCCCC[C@H](C)O3)cc1,-51,0,93,1,·,·,·,·
CCCC#Cc1ccc([C@H]2[C@H](CO)N3CCCCN(S(=O)(=O)c4ccccc4C)C[C@@H]23)cc1,-21,-1,96*,·,86,99*,?,103*
CCNC(=O)C[C@@H]1CC[C@@H]2[C@@H](COc3ccc(NC(=O)c4ccc5c(c4)OCO5)cc3C(=O)N2C)O1,-11,-1,27,·,·,·,·,·
O=C(Nc1cccc(F)c1)N1CCCCN2[C@H](C1)[C@H](c1ccc(C#CC3CC3)cc1)[C@@H]2CO,-6,-1,118*,·,110*,87,10,11
CCCC#Cc1ccc2c(c1)O[C@@H](CN(C)C(=O)Nc1ccc(OC)cc1)[C@H](C)CN([C@@H](C)CO)S2(=O)=O,-43,1,92,·,·,·,·,·

# Screens as filed in PubChem.
